Series [1] has as its system Eμ-TCL1 leukemic splenocytes. Put plainly: Eμ-TCL1-C57BL/6 transplant mouse model of CLL. The class given is in vivo, C57BL/6 mice. The method, boiled down:
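CD19+CD5+ splenocytes (1×10^7) from an Eμ-TCL1 donor with active leukemia (>10% CD45+CD5+CD19+ in blood) and splenomegaly were injected into C57BL/6 mice by tail vein. At onset (≥10% CD45+CD5+CD19+), mice were randomized to oral gavage with vehicle (0.5% methylcellulose/1% Tween80), test compound 15 mg/kg daily or twice weekly, or ibrutinib 20 mg/kg. Blood flow cytometry was done weekly and spleen volume measured at euthanasia. Kaplan-Meier/log-rank, mixed-effects model, ANOVA (log-transformed, Dunnett).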

Series [2] has as its system NPM1. As to the kind of experiment: Confocal microscopy of NPM1 localization in OCI-AML3. It counts as cell-based. The method, boiled down:
(§1)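 About 200,000 cells were cytospun onto slides, then fixed, permeabilized, blocked and immunostained for p53 (MV4-11) or NPM1 (OCI-AML3). DNA was counterstained with DAPI, and subcellular localization was imaged by confocal microscopy using merged channels.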

In series [3] the test system is primary CLL cells. As to the kind of experiment: Apoptosis of primary CLL cells by annexin-V/PI in FBS or human serum. The class given is cell-based. As to conditions: 10% fetal bovine serum or human serum, 24h.
The target in series [4] is T1, XPO1 (Saccharomyces cerevisiae, UniProt P30822, DEL377-413/T539C). As to the kind of experiment: Reversibility of inhibitor conjugation to XPO1. It counts as biochemical. The note with it: 10uM inhibitor; dialysis or DTT, 24 hours. The method, boiled down:
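XPO1 was incubated in triplicate with 10 μM inhibitor, then dialysed or treated with DTT. It was then used in a binding assay with RanGTP and immobilized GST-MVM NES, with bound proteins resolved by SDS-PAGE and Coomassie staining. XPO1 band intensities were quantified and expressed as percentage of DMSO-treated controls.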

Series [5] can be described thus: Brain penetration, monkey. The class given is in vivo.
Series [6] deals with MV4-11. As to the kind of experiment: MV4-11 xenograft mouse model of AML. The class given is in vivo, NSG mice. The note with it: day 21.
Series [7] in a line: Brain penetration, mouse. It counts as in vivo.
For series [8], the system named is primary CLL cells. Put plainly: Cytotoxicity in primary CLL cells by MTS. The note with it: 48h (24h in Supplementary Figure 6). The class given is cell-based, Human.
Series [9] has as its target T1, XPO1. Put plainly: Pull-down inhibition assay of XPO1 with immobilized NESs. The class given is biochemical. The note with it: 10uM inhibitor. The procedure, abridged:
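Purified recombinant yeast XPO1 (2 μM) was pre-incubated with RanGTP (10 μM) and 10 μM inhibitor for varying times at 4°C. The mixture was rotated with immobilized GST-PKI NES for 1 h. After extensive washing, bound protein was resolved by SDS-PAGE and stained with Coomassie Blue.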

The test system of series [10] is IkB. As to the kind of experiment: Nuclear retention of IkB in CLL cells. As to conditions: 0.5 μM. It counts as cell-based, Human. The procedure, abridged: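 Treated primary CLL cells were fractionated into nuclear extracts with a commercial kit. Proteins were resolved by SDS-PAGE and probed with anti-IκB antibodies. Bands were detected by chemiluminescence and quantified by densitometry.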

A short description of series [11]: Brain penetration, rat. It counts as in vivo.
Series [12] concerns the target T2, XPO1 (Homo sapiens, UniProt O14980). Put plainly: XPO1 total protein in primary CLL cells. The class given is cell-based. As to conditions: 0.5 μM. The procedure, abridged: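 Freshly isolated patient CLL cells were treated with DMSO or 0.5 μM compound and harvested at 2, 4, 8 and 18 h (N=3). Cells were lysed in RIPA buffer, resolved by SDS-PAGE and immunoblotted for XPO1. Signal was detected by chemiluminescence and quantified by densitometry.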

Series [13] has as its system ABC-DLBCL cell lines. Put plainly: Proliferation of ABC-DLBCL cell lines by MTS. It counts as cell-based.
Series [14] deals with primary AML samples. As to the kind of experiment: Proliferation assay. As to conditions: Homo sapiens. It counts as cell-based. The procedure, abridged:
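Primary AML cells came from blood or frozen bone marrow of three newly diagnosed, untreated patients, collected under informed consent. Viability was measured by WST-1 assay after treatment with the test compound.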

The target in series [15] is T2, XPO1. As to the kind of experiment: XPO1 degradation by SINE compound treatment in HT1080 cells. It counts as cell-based. As to conditions: 25-1000 nM, 18 hours.
Series [16] can be described thus: Plasma accumulation after repetitive dosing. The class given is in vivo. As to conditions: data not shown.
For series [17], the system named is GC-DLBCL cell lines. Put plainly: Proliferation of GC-DLBCL cell lines by MTS. It counts as cell-based.
Series [18] has as its system p53. Put plainly: Confocal microscopy of p53 localization in MV4-11. The class given is cell-based. As to conditions: MV4-11, confocal microscopy. The method, boiled down: as §1

Where only a bound is given, the exact number is not on record here.

T2 sequence (O14980 whole entry): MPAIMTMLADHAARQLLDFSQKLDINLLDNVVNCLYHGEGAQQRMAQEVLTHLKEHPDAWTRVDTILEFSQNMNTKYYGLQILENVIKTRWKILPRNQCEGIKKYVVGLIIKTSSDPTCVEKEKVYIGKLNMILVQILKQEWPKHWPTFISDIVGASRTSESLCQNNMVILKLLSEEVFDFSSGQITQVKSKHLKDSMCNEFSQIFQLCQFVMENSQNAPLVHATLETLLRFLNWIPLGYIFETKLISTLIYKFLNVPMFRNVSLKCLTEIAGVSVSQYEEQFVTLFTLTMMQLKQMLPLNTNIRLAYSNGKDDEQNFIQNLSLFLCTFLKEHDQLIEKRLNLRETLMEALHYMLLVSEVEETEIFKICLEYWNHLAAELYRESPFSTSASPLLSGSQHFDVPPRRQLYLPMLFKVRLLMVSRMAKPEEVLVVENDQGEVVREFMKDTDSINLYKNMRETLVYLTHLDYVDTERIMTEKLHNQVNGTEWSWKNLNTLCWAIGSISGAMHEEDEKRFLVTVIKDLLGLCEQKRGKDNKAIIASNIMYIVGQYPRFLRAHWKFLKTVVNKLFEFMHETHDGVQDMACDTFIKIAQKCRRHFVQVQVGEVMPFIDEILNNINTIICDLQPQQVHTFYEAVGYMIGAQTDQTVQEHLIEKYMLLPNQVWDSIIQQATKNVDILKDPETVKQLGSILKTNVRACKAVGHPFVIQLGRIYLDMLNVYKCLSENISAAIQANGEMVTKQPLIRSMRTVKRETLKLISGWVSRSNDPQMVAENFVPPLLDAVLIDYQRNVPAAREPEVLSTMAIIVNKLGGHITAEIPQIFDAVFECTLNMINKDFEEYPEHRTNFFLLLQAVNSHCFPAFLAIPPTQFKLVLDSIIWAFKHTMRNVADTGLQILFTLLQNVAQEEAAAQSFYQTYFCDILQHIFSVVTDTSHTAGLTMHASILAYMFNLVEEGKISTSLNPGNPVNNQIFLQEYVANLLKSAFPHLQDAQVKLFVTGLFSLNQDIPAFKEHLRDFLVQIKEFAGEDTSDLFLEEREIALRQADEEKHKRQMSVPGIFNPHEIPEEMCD

`C=CC(=O)N1CCC[C@@H](n2nc(-c3ccc(Oc4ccccc4)cc3)c3c(N)ncnc32)C1` [ibrutinib, reference compound]: the “Median OS” value in [1] (Fig.4D cohort, ibrutinib 20 mg/kg daily, vehicle 20 days) amounted to 26 days.

In general, Kp refers to tissue or fluid exposure divided by exposure in the circulation. As usually defined, the IC50 is the concentration that gives 50% inhibition. As to `NC(=O)/C(=C/n1cnc(-c2cc(C(F)(F)F)cc(C(F)(F)F)c2)n1)c1cncnc1` [KPT-8602], the “Accumulation of NPM1 in the nucleus” value in series [2] is on record as “significant accumulation”. Moreover, in series [3], the “Apoptosis of CLL cells in FBS and HS” value is “effective in inducing apoptosis of CLL cells in both FBS and HS”. Besides, the “Median OS” value in series [1] (Fig.4A cohort, 15 mg/kg daily, oral gavage, vehicle 33 days) is recorded as 70 days. In addition, in [1] (Fig.4B, 15 mg/kg daily, three weeks post-treatment, p<0.001), the “Percentage of CD5+ B-cells in peripheral blood vs vehicle or KPT-8602 2x/week” value is listed as “significantly lower”. Besides, the “Spleen size at study removal vs all other groups” value in series [1] (Fig.4C, 15 mg/kg daily, p<0.001) is “significantly smaller”. Moreover, the “Spleen size vs vehicle or ibrutinib alone” value in series [1] (Fig.4F cohort, KPT-8602 15 mg/kg daily, p<0.001) is “significantly smaller”. In addition, the “Change in body weight” value in series [1] (daily treatment, after 28 days) is on record as “did not cause a significant change in body weight”. Further, the “Reversibility of conjugation to XPO1” value in series [4] is given as “slowly reversible manner”. Also, the “Mean Concentration at 2h post dose Brain” value in series [5] (Monkey, po 10 mg/kg) is less than 32 ng·h/g; in series [7] (Mouse, po 5 mg/kg), 105 ng·h/g; in series [11] (Rat, po 5 mg/kg), 70 ng·h/g. Further, the “Mean Concentration at 2h post dose Plasma” value in series [5] (Monkey, po 10 mg/kg) came to 1310 ng·h/mL; in [7] (Mouse, po 5 mg/kg) it was 550 ng·h/mL; in [11] (Rat, po 5 mg/kg), 320 ng·h/mL. Further, the Kp at 2 h is less than 0.02 in series [5] (monkey, brain/plasma, po, 10 mg/kg); 0.19 in series [7] (mouse, brain/plasma, po, 5 mg/kg); 0.22 in series [11] (rat, brain/plasma, po, 5 mg/kg). Besides, the “White blood cell count (WBC) vs vehicle” value in series [6] (15 mg/kg daily and x2/week) is “significantly reduced WBC”. Also, in series [8], the “Killing of primary CLL cells vs vehicle” value was “induced dose-dependent killing of primary CLL cells”. In [9], the “Incubation time with XPO1 to completely inhibit XPO1 binding to PKI NES” value turned out to be 60 min. For the same compound, the “Time of treatment to nuclear retention of IkB” value in series [10] was no more than 8 h. Also, in series [12], the “Time post-treatment at which XPO1 total protein was decreased” value is no more than 4 h. Further, in series [13], the “Proliferation of ABC-DLBCL cell lines” value is given as “inhibited proliferation”. The same compound displayed an IC50 in series [14] of 300 nM. Moreover, the XPO1 degradation result in [15] was “induces XPO1 degradation in HT1080 cells in a dose-dependent manner”. Moreover, the “Accumulation in plasma after repetitive dosing” value in series [16] is “does not accumulate in plasma after repetitive dosing”. Further, the “Proliferation of GC-DLBCL cell lines” value in series [17] is on record as “inhibited proliferation”. Also, in series [18], the “Accumulation of p53 in the nucleus” value is “significant accumulation”.

Turning to `O=C(/C=C\n1cnc(-c2cc(C(F)(F)F)cc(C(F)(F)F)c2)n1)NNc1cnccn1` [KPT-330, selinexor, reference compound], the “White blood cell count (WBC) vs vehicle” value in [6] (20 mg/kg 2x/week) is on record as “significantly reduced WBC”. In addition, in series [9], the “Incubation time with XPO1 to completely inhibit XPO1 binding to PKI NES” value came to 60 min. Moreover, the “Time of treatment to nuclear retention of IkB” value in [10] was no more than 8 h. Besides, the “Time post-treatment at which XPO1 total protein was decreased” value in series [12] was no more than 4 h. In series [14], this compound came in with an IC50 of 100 nM.
